Fewer inactive variants are shown than the library holds.
B1: tRNA (parent)
chain: GUUCCGUUGGCGUAAUGGUAACGCGUCUCCCUCCUAAGGAGAAGACUGCGGGUUCGAGUCCCGUACGGAACG

Variants of: B1
Test: yeast fitness relative to wild type (ratio to wild type); higher = fitter; tRNA-Arg(CCU), competitive growth, 37 C, YPD
In short: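 Amplicons of the tRNA-Arg(CCU) gene were sequenced, 100-nucleotide paired-end, from the start population and from each end population of a pooled yeast competition. The competition, in six parallel replicates, lasted 24 hours in YPD at 37°C. Fitness relative to wild type was calculated from changes in genotype frequencies. Genotypes had to have ≥ 100 starting reads, and estimates < 0.5 were set to 0.5.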

Row | Variant | yeast fitness
1 | G9A C27G C33G C55G A57C | ≤ 0.5
2 | G9A A45U C62A | ≤ 0.5
3 | G9A C31U C55U | 0.694
4 | G9A C29U U32A A43U C61G A65C C66G | ≤ 0.5
5 | G9A C29U C55U | 0.535
6 | G9A C34U C46A C62U C66U | ≤ 0.5
7 | U8G U32C C33G | ≤ 0.5
8 | G9A C31G C49G G51C | ≤ 0.5
9 | G9A C31U | 0.982
10 | G9A C31A | 0.862
11 | G9A A37C G67C | ≤ 0.5
12 | G9A C30G G58C | ≤ 0.5
13 | G9A C24G G41C C66G | ≤ 0.5
14 | G9A C27A C49U C60U C62A A65G | ≤ 0.5
15 | U8G U19A U54A A57U C66U | 0.576
16 | U8G U26A G67C | ≤ 0.5
17 | G9A A15U G41A | ≤ 0.5
18 | G9A C22U C61U A70C | ≤ 0.5
19 | U8G U35A A70C | 0.524
20 | G9A C49U G68A | 0.668
21 | G9A C49U G68C | 0.657
22 | G9A C24G C34G A43C | ≤ 0.5
23 | G9A C11U C55G | 0.601
24 | G9A A36U | 0.677

Row | Variant | yeast fitness
25 | G9A A36G | 1.03
26 | U8G G38A | 0.57
27 | G9A C30U C49U U64A | ≤ 0.5
28 | G9A A45C C46G A57U | ≤ 0.5
29 | G9A A14C G58A | 0.546
30 | G9A C24U C30G C34A C49G | ≤ 0.5
31 | G9A C24G A37G U59A G67A | ≤ 0.5
32 | G9A C22U C30A C49A C55A C61A C62U C66U | ≤ 0.5
33 | G9A C24A U59A G67A | ≤ 0.5
34 | U8G U32C C33G A43U G48C C55A | ≤ 0.5
35 | U8G G52A A70U | ≤ 0.5
36 | U8G G51C C60A | ≤ 0.5
37 | G9A C33A C46A G56C | ≤ 0.5
38 | G9A C30U C33A A36U C49U | ≤ 0.5
39 | G9A C11U A14G C29A | ≤ 0.5
40 | G9A C24U U53A C66U | 0.529
41 | G9A C30A A42C G68A | ≤ 0.5
42 | U8G G23C A37G A70G | 0.631
43 | G9A C29U C31U A42U | 0.615
44 | U8G U16C | 0.6
45 | G9A A14C | 0.591
46 | G9A A14G | 0.908
47 | G9A C11A A69C | 0.567
48 | G9A A45C U64C A65C | 0.648

Row | Variant | yeast fitness
49 | U8G G51A A65C C66U | ≤ 0.5
50 | U8G G38A A69U | 0.507
51 | U8G U53C | 0.806
52 | G9A C34U G44C A45C C66A | 0.578
53 | G9A C34U G44C A45C C66G | ≤ 0.5
54 | G9A C31A G56A G67A | ≤ 0.5
55 | G9A C22A U47G C55A U64C G67A | ≤ 0.5
56 | G9A C24U G38C G56C | ≤ 0.5
57 | G9A C11A A14C U16A C31A C61U | ≤ 0.5
58 | G9A C31A G50C | 0.604
59 | G9A A15G U16A G23C | ≤ 0.5
60 | U8G U19A C22A C66U | ≤ 0.5
61 | U8G G18C C49U G58A G67A | ≤ 0.5
62 | U8G U28C G38C C62U | ≤ 0.5
63 | G9A C22A U53A A57G C60A | ≤ 0.5
64 | U8G G68C | 0.583
65 | G9A C22U A37G | ≤ 0.5
66 | G9A A40G C60U | ≤ 0.5
67 | G9A A14U C29G C34A | 0.55
68 | G9A C34G A65U | ≤ 0.5
69 | G9A C33U G56A G67A | ≤ 0.5
70 | G9A A43U C49U | 0.744
71 | G9A C30A A45C C49A | 0.651
72 | G9A C34U U59C A65C A69G | ≤ 0.5

Row | Variant | yeast fitness
73 | G9A A45G | 1.01
74 | G9A A45U | 0.86
75 | G9A A36C G48A G67A | ≤ 0.5
76 | G9A C34G C55U G63A | ≤ 0.5
77 | G9A C11A G44A C46A | ≤ 0.5
78 | U8G U26A G68C | ≤ 0.5
79 | G9A C30U G44A A65U | 0.578
80 | G9A C31G G56C C66A | ≤ 0.5
81 | G9A C11G G50C C61G A70C | ≤ 0.5
82 | G9A C30G U32C G41A A57U | ≤ 0.5
83 | G9A C11G U19C | 0.536
84 | G9A A43C A57U C66U | 0.516
85 | U8G U16G C62G | 0.616
86 | G9A C46U C66U | 1.04
87 | U8G U16A G18C C22G | ≤ 0.5
88 | G9A | 0.991
89 | G9A A40U G51C C66U G67U | ≤ 0.5
90 | G9A C27U A45C | 0.904
91 | G9A C30U C34G A40C C49G G68C | ≤ 0.5
92 | G9A C11U C29A | 0.506
93 | G9A C11G C24G U32A | ≤ 0.5
94 | G9A C27G C34A C46G C55A G63A | ≤ 0.5
95 | G9A C29A C34A | 0.576
96 | G9A C31A C46A A57G | ≤ 0.5

Row | Variant | yeast fitness
97 | G9A C29G A57G | ≤ 0.5
98 | G9A A36C C49A C55U A57G A69U | ≤ 0.5
99 | G9A A21U A36G A40C U47C | ≤ 0.5
100 | G9A C29A C31A A40C G44A U59A | ≤ 0.5
101 | U8G G18C C22U C29U C46A C55G | 0.574
102 | U8G G38C G39C A40G G44A C46G G52A | ≤ 0.5
103 | G9A C22G A65C | 0.679
104 | G9A C11U | 0.928
105 | G9A C11G | 0.583
106 | G9A C11A | 0.604
107 | G9A C49U A65U | 0.651
108 | G9A C24U A40U A57U | 0.514
109 | G9A C24A C66A | ≤ 0.5
110 | G9A C11G C55G | 0.562
111 | G9A A14G C61U A70G | ≤ 0.5
112 | G9A C30A G38A A42C C61U | ≤ 0.5
113 | G9A C29A C34A G67C | ≤ 0.5
114 | G9A C11U A37G A45C | 0.603
115 | G9A C22U A43G U64A | ≤ 0.5
116 | G9A C27G A43G C66G | 0.717
117 | G9A A21U C31G G63A C66A | ≤ 0.5
118 | G9A C29A G48A | ≤ 0.5
119 | G9A A36C A45C | 0.602
120 | U8G G18C A37G A40G G63C | 0.506

Row | Variant | yeast fitness
121 | G9A A20U A21U | ≤ 0.5
122 | G9A C11A G50C C55A | ≤ 0.5
123 | G9A A57U C66U | 0.548
124 | G9A C11U U47G C62G A69C | ≤ 0.5
125 | G9A A36G C66U | 0.77
126 | G9A A37G A40U C49A A57U | ≤ 0.5
127 | U8G U13A | 0.56
128 | G9A C34U A36G C49G C62A A65C | ≤ 0.5
129 | G9A C30A A57C A70U | ≤ 0.5
130 | G9A C11G U13C C27A C29U C62A | ≤ 0.5
131 | G9A C11G U13C C27A C29U | ≤ 0.5
132 | G9A A37C U54C G67C | ≤ 0.5
133 | G9A C22G G67A | 0.648
134 | G9A C27G A40G G68A | ≤ 0.5
135 | G9A C22U C60G A65C | 0.648
136 | G9A C46G C61A | ≤ 0.5
137 | G9A A45U G50A G58C | 0.975
138 | G9A A42G C49A G58A | ≤ 0.5
139 | G9A A65G | 0.881
140 | G9A C11G U32G A45G C49U U53A | 0.549
141 | G9A A43G G63A | ≤ 0.5
142 | G9A C27U C46G | 0.708
143 | G9A C22U G48A C60G A65C | ≤ 0.5
144 | G9A A20G | 1.05

Row | Variant | yeast fitness
145 | G9A C30U G68C | ≤ 0.5
146 | G9A C30U G52A | ≤ 0.5
147 | G9A A43G | 0.987
148 | G9A C34U C46A C61A C62U | ≤ 0.5
149 | G9A C11G A36U | ≤ 0.5
150 | G9A C22G U35C A70G | ≤ 0.5
151 | U8G U35G | ≤ 0.5
152 | U8G U35C | 0.767
153 | G9A C30G A70U | 0.57
154 | G9A C27G C31U C46G G51C | 0.594
155 | G9A A21U C66G | ≤ 0.5
156 | G9A A57U | 0.672
157 | U8G G17A C24G C66U | ≤ 0.5
158 | G9A A15U A20G | 0.503
159 | G9A A15C G56A C61U | ≤ 0.5
160 | G9A C30U C33A A36U A43U | ≤ 0.5
161 | U8G U32C C34G G68A | 0.598
162 | U8G U35A U54A | 0.548
163 | G9A A15U A45U | 0.533
164 | G9A C29G C66U | ≤ 0.5
165 | G9A A36C A45C G63A | ≤ 0.5
166 | G9A A21U C24U C29U C49U | ≤ 0.5
167 | G9A C29U A43G G68U | 0.527
